Source: ChEMBL document CHEMBL3286132, “Syntheses, characterization and evaluation of novel 2,6-diarylpiperidin-4-ones as potential analgesic-antipyretic agents” (Eur J Med Chem, 2014)

How the values were obtained:
[1] = system: Rattus norvegicus; assay: Antipyretic activity in Wistar rat assessed as reduction in Brewer's yeast-induced hyperthermia measured as rectal temperature at 60 mg/kg, po administered 18 hrs post challenge measured after 1 hr post dose (reference value: 39.300 +/- 0.071 degC); type: functional
Method in brief: (§1)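 Male Wistar rats (200-300 g), fasted, groups of 5. Fever induced by sc 15% brewer's yeast in normal saline (10 ml/kg). Rectal temperature taken with a digital thermometer inserted about 7 mm. After 18 h, rats at 38 °C or above were used. Dosed orally as suspension in 0.5% CMC; vehicle controls. Temperature then read at set times after dosing. Values are means of five.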

[2] = system: Mus musculus; assay: Analgesic activity in albino mouse assessed as inhibition of acetic acid-induced writhing at 60 mg/kg, po administered 1 hr prior challenge relative to control; type: functional
Method in brief: (§2)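 Male albino mice (25-30 g), fasted 20-24 h, groups of 5. Dosed orally as suspension in 0.5% sodium CMC; vehicle controls. 1 h later, 1% acetic acid in normal saline (10 ml/kg) given ip. Starting 5 min after injection, writhes counted over 30 min. Percent inhibition calculated from group mean writhes versus control.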

[3] = system: Mus musculus; assay: Neurotoxicity in po dosed albino mouse assessed as alteration of motor activity […] by rotarod test; type: toxicity, organism-based; details: in vivo
[4] = system: Rattus norvegicus; assay: Antipyretic activity in Wistar rat assessed as reduction in Brewer's yeast-induced hyperthermia measured as rectal temperature at 60 mg/kg, po administered 18 hrs post challenge measured after 2 hrs post dose (reference value: 39.320 +/- 0.102 degC); type: functional; method in brief: as §1
[5] = Hydrolysis of the compound in simulated intestinal fluid at 10 mg after 120 mins by spectrophotometry; type: ADME; details: read-out: Drug degradation
Method in brief: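 Samples shaken on an orbital shaker at 37 ± 2 °C in simulated intestinal fluid. Aliquots were drawn at 0, 15, 30, 45, 60, 75, 90, 105 and 120 min, then diluted, filtered and read spectrophotometrically at each compound's λmax. % hydrolysed = (A0 − A120)/A0 × 100.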

[6] = Partition co-efficient, log P of the compound in ocatanol-water by shake flask method; type: physicochemical; details: octanol/water
Method in brief: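 Shake-flask method: 2 mg dissolved in 50 ml water plus 50 ml octanol, shaken 30 min and left 24 h to equilibrate. Phases were separated, and octanol-phase concentration was taken from absorbance against a standard curve. Log P was calculated from that concentration.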

[7] = system: Rattus norvegicus; assay: Antipyretic activity in Wistar rat assessed as reduction in Brewer's yeast-induced hyperthermia measured as rectal temperature at 60 mg/kg, po administered 18 hrs post challenge measured after 3 hrs post dose (reference value: 39.400 +/- 0.071 degC); type: functional; method in brief: as §1
[8] = system: Rattus norvegicus; assay: Antipyretic activity in Wistar rat assessed as reduction in Brewer's yeast-induced hyperthermia measured as rectal temperature at 150 mg/kg, po administered 18 hrs post challenge measured after 2 hrs post dose (reference value: 39.320 +/- 0.102 degC); type: functional; method in brief: as §1
[9] = system: Rattus norvegicus; assay: Antipyretic activity in Wistar rat assessed as reduction in Brewer's yeast-induced hyperthermia measured as rectal temperature at 150 mg/kg, po administered 18 hrs post challenge measured after 1 hr post dose (reference value: 39.300 +/- 0.071 degC); type: functional; method in brief: as §1
[10] = system: Rattus norvegicus; assay: Antipyretic activity in Wistar rat assessed as reduction in Brewer's yeast-induced hyperthermia measured as rectal temperature at 150 mg/kg, po administered 18 hrs post challenge measured after 3 hrs post dose (reference value: 39.400 +/- 0.071 degC); type: functional; method in brief: as §1
[11] = system: Mus musculus; assay: Neurotoxicity in albino mouse assessed as alteration of motor activity at 2 mg/kg, po measured after 60 mins for 60 secs by rotarod test; type: toxicity, organism-based; set-up: dose 2 mg/kg, route oral; details: in vivo
Method in brief: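 Male albino mice on a 1 in. knurled wooden rod rotating at 6–10 rpm. Testing began 60 min after oral dosing. Neurological toxicity was defined as failure to stay on the rod for 1 min or more.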

[12] = system: Mus musculus; assay: Analgesic activity in albino mouse assessed as inhibition of acetic acid-induced writhing at 10 mg/kg, po administered 1 hr prior challenge relative to control; type: functional; method in brief: as §2

Structure (SMILES) | T [1] | inhibition in vivo at 60 mg/kg [2] | Activity [3] | T [4] | degraded at 2 h [5] | logP [6] | T [7] | T [8] | T [9] | T [10] | Activity [11] | inhibition in vivo at 10 mg/kg [12]
CC1C(=O)CC(c2ccc(Cl)cc2)N(C(=O)CCl)C1c1ccc(N(C)C)cc1 (stereo not given) | 39 °C | 17.8% | Non-toxic | 38.56 °C | 76.8% | 1.24 | 37.86 °C |  |  |  |  | 
CC1C(=O)CC(c2ccc(Cl)cc2)N(C(=O)CN2CCN(C)CC2)C1c1ccc(N(C)C)cc1 (stereo not given) | 38.9 °C | 28.1% | Non-toxic | 38.14 °C | 77.6% | 1.35 | 37.52 °C |  |  |  |  | 
CC1C(=O)CC(c2ccc(F)cc2)N(C(=O)CCl)C1c1ccc(Cl)cc1 (stereo not given) | 38.14 °C | 57.6% | Non-toxic | 37.54 °C | 1.17% | 1.72 | 37.16 °C |  |  |  |  | 
CC1C(=O)CC(c2ccc(F)cc2)N(C(=O)CN2CCN(C)CC2)C1c1ccc(Cl)cc1 (stereo not given) | 37.9 °C | 65.5% | Non-toxic | 37.16 °C | 4.49% | 2.09 | 37.18 °C |  |  |  |  | 
COc1ccc(C2C(C)C(=O)CC(c3ccc(F)cc3)N2C(=O)CCl)cc1 (stereo not given) | 38.58 °C | 51.2% | Non-toxic | 37.9 °C | 2.01% | 1.42 | 37.2 °C |  |  |  |  | 
COc1ccc(C2C(C)C(=O)CC(c3ccc(F)cc3)N2C(=O)CN2CCN(C)CC2)cc1 (stereo not given) | 38.18 °C | 55.2% | Non-toxic | 37.44 °C | 2.51% | 1.53 | 37.1 °C |  |  |  |  | 
CC1C(=O)CC(c2ccc(Cl)cc2)N(C(=O)CCl)C1c1ccc(O)cc1 (stereo not given) | 38.92 °C | 39.7% | Non-toxic | 38.5 °C | 42.7% | 1.05 | 37.14 °C |  |  |  |  | 
COc1ccc(C2C(C)C(=O)CC(c3ccc(Cl)cc3)N2C(=O)CCl)cc1 (stereo not given) | 38.76 °C | 44.1% | Non-toxic | 38.36 °C | 2.68% | 1.29 | 37.2 °C |  |  |  |  | 
COc1ccc(C2C(C)C(=O)CC(c3ccc(Cl)cc3)N2C(=O)CN2CCN(C)CC2)cc1 (stereo not given) | 38.52 °C | 53% | Non-toxic | 37.68 °C | 18.8% | 1.48 | 37.28 °C |  |  |  |  | 
CC1C(=O)CC(c2ccc(F)cc2)N(C(=O)CCl)C1c1ccc(O)cc1 (stereo not given) | 38.72 °C | 51.2% | Non-toxic | 38.3 °C | 43.2% | 1.14 | 37.16 °C |  |  |  |  | 
CC(=O)Nc1ccc(O)cc1 [ACETAMINOPHEN] |  |  |  |  |  |  |  | 37.14 °C | 37.88 °C | 37.1 °C |  | 
CN1C(=O)CN=C(c2ccccc2)c2cc(Cl)ccc21 [DIAZEPAM] |  |  |  |  |  |  |  |  |  |  | Toxic | 
O=C(O)Cc1ccccc1Nc1c(Cl)cccc1Cl [DICLOFENAC SODIUM] |  |  |  |  |  |  |  |  |  |  |  | 56.5%
